Results: ChEMBL document CHEMBL1140112, “Desferrithiocin analogues and nephrotoxicity” (J Med Chem, 2008)

What was measured:
Rattus norvegicus [1] = assay: Iron-clearing efficiency in non-iron-overloaded Sprague-Dawley rat at 300 umol/kg, po after 24 hrs relative to control; type: functional
Procedure, shortened: (§1)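 Non-iron-overloaded, bile duct-cannulated male Sprague-Dawley rats (400-450 g) got a single 300 µmol/kg dose by oral gavage, as the monosodium salt in distilled water. Bile was collected at 3 h intervals for 24 h and urine at 24 h, with iron by atomic absorption. ICE = treated minus control iron excretion, divided by theoretical output (2:1 complex), as %. n = 3-8; mean ± SEM.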

Rattus norvegicus [2] = assay: Iron-clearing efficiency in non-iron-overloaded Sprague-Dawley rat assessed as urine iron excretion at 300 umol/kg, po relative to control; type: functional; procedure, shortened: as §1
Rattus norvegicus [3] = assay: Nephrotoxicity in non-iron-overloaded Sprague-Dawley rat at 300 umol/kg, po; type: toxicity, organism-based; conditions: in vivo
Procedure, shortened: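 Male Sprague-Dawley rats (400-450 g), not iron-overloaded, bile duct-cannulated, each given a single 300 µmol/kg oral gavage dose.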

[4] = Apparent partition coefficient, log P at pH 7.4 by shake flask method; type: physicochemical; conditions: octanol/water; for logD: read-out: LogD7.4
Procedure, shortened: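 Apparent partition between octanol and water, expressed as log of the fraction in the octanol layer (log P_app); direct shake-flask method in Tris buffer, pH 7.4.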

Rattus norvegicus [5] = assay: Iron-clearing efficiency in non-iron-overloaded Sprague-Dawley rat assessed as bile iron excretion at 300 umol/kg, po relative to control; type: functional; procedure, shortened: as §1
Sapajus apella [6] = assay: Iron-clearing efficiency in iron-overloaded Cebus apella assessed as bile iron excretion at 150 umol/kg, po relative to control; type: functional
Sapajus apella [7] = assay: Iron-clearing efficiency in iron-overloaded Cebus apella at 150 umol/kg, po relative to control; type: functional
Procedure, shortened: (§2)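 Iron-overloaded Cebus apella were dosed once by oral gavage with the monosodium salt (free acid plus 1 equiv NaOH in distilled water; one ligand in 40% Cremophor RH-40/water). Feces and urine were collected at 24 h intervals from 4 d pre-drug to 5 d post-drug, and iron was read by flame AAS. ICE = 2-day post-drug iron minus mean 4-day baseline, divided by theoretical output (2:1 complex), as %. Mean ± SEM.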

Sapajus apella [8] = assay: Iron-clearing efficiency in iron-overloaded Cebus apella assessed as urine iron excretion at 150 umol/kg, po relative to control; type: functional; procedure, shortened: as §2

Q: With `CCCCOc1ccc(O)c(C2=N[C@@](C)(C(=O)[O-])CS2)c1.[Na+]` as the compound, how does the Activity (Rattus norvegicus [1]) read?
A: 21%

Q: And the Activity (Rattus norvegicus [2])?
A: 1%

Q: What about the Activity (Rattus norvegicus [3]) of the same compound?
A: Toxic

Q: What about the LogD7.4 [4] of the same compound?
A: 0.94

Q: What about the Activity (Rattus norvegicus [5]) of the same compound?
A: 99%

Q: Which Activity (Rattus norvegicus [1]) does the source give for `CCCCCCCCOc1ccc(O)c(C2=N[C@@](C)(C(=O)[O-])CS2)c1.[Na+]` here?
A: 4%

Q: And the Activity (Rattus norvegicus [2])?
A: 3%

Q: What about the LogD7.4 [4] of the same compound?
A: 1.56

Q: And the Activity (Rattus norvegicus [5])?
A: 97%

Q: Which results are given for `COCCOCCOCCOc1ccc(C2=N[C@@](C)(C(=O)[O-])CS2)c(O)c1.[Na+]`?
A: Activity (Sapajus apella [6]): 96%; Activity (Sapajus apella [7]): 25.4%; Activity (Rattus norvegicus [1]): 5.5%; Activity (Rattus norvegicus [2]): 10%; Activity (Rattus norvegicus [5]): 90%; Activity (Sapajus apella [8]): 4%

Q: Which Activity (Sapajus apella [6]) does the source give for `C[C@]1(C(=O)[O-])CSC(c2cc(O)ccc2O)=N1.[Na+]` here?
A: 88%

Q: What about the Activity (Sapajus apella [7]) of the same compound?
A: 12.6%

Q: And the Activity (Rattus norvegicus [1])?
A: 1%

Q: And the Activity (Rattus norvegicus [2])?
A: 1%

Q: And the logD [4]?
A: -1.14

Q: And the Activity (Rattus norvegicus [5])?
A: 99%

Q: What about the Activity (Sapajus apella [8]) of the same compound?
A: 12%

Q: With `CCCCOc1ccc(C2=N[C@@](C)(C(=O)[O-])CS2)c(O)c1.[Na+]` as the compound, how does the Activity (Rattus norvegicus [1]) read?
A: 13.1%

Q: What about the Activity (Rattus norvegicus [2]) of the same compound?
A: 2%

Q: What about the Activity (Rattus norvegicus [3]) of the same compound?
A: Toxic

Q: And the LogD7.4 [4]?
A: 1.02

Q: And the Activity (Rattus norvegicus [5])?
A: 98%

Q: For `CCCCCCCCOc1ccc(C2=N[C@@](C)(C(=O)[O-])CS2)c(O)c1.[Na+]`, which Activity (Rattus norvegicus [1]) is on record?
A: 6.4%

Q: What about the Activity (Rattus norvegicus [2]) of the same compound?
A: 6%

Q: And the LogD7.4 [4]?
A: 1.53

Q: And the Activity (Rattus norvegicus [5])?
A: 94%

Q: With `CCCCCCCCOc1cc(O)c(C2=N[C@@](C)(C(=O)[O-])CS2)cc1OCCCCCCCC.[Na+]` as the compound, how does the Activity (Rattus norvegicus [1]) read?
A: <0.5%

Q: What about the LogD7.4 [4] of the same compound?
A: 2.05

Q: What does the source list for `COc1ccc(C2=N[C@@](C)(C(=O)[O-])CS2)c(O)c1.[Na+]`?
A: Activity (Sapajus apella [6]): 91%; Activity (Sapajus apella [7]): 24.4%; Activity (Rattus norvegicus [1]): 6.6%; Activity (Rattus norvegicus [2]): 2%; Activity (Rattus norvegicus [5]): 98%; Activity (Sapajus apella [8]): 9%

Q: With `COc1ccc(O)c(C2=N[C@@](C)(C(=O)[O-])CS2)c1.[Na+]` as the compound, how does the Activity (Sapajus apella [6]) read?
A: 94%

Q: And the Activity (Sapajus apella [7])?
A: 18.9%

Q: And the Activity (Rattus norvegicus [1])?
A: 6.3%

Q: And the Activity (Rattus norvegicus [2])?
A: 5%

Q: What about the logD [4] of the same compound?
A: -0.61

Q: And the Activity (Rattus norvegicus [5])?
A: 95%

Q: And the Activity (Sapajus apella [8])?
A: 6%

Q: Which results are given for `CCOc1ccc(C2=N[C@@](C)(C(=O)[O-])CS2)c(O)c1.[Na+]`?
A: Activity (Rattus norvegicus [1]): 18%; Activity (Rattus norvegicus [2]): 0%; LogD7.4 [4]: -0.04; Activity (Rattus norvegicus [5]): 100%

Q: What does the source list for `C[C@]1(C(=O)[O-])CSC(c2ccc(O)cc2O)=N1.[Na+]` [DEFERITRIN SODIUM]?
A: Activity (Sapajus apella [6]): 88%; Activity (Sapajus apella [7]): 16.8%; Activity (Rattus norvegicus [1]): 1.1%; Activity (Rattus norvegicus [2]): 0%; Activity (Rattus norvegicus [5]): 100%; Activity (Sapajus apella [8]): 12%
